FLuc inh counter: inhibits firefly luciferase, flagging false hits in luciferase inhibition screens. P08659. ATPLite firefly luciferase biochemical luminescence, 10 min. inhibition, % at 10 µM. actives 1.5% (n = 200,000). AID 1006;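 active = inhibition above about 50% when tested at 10 µM, limit read from the data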
Target sequence (P08659 whole entry, looked up): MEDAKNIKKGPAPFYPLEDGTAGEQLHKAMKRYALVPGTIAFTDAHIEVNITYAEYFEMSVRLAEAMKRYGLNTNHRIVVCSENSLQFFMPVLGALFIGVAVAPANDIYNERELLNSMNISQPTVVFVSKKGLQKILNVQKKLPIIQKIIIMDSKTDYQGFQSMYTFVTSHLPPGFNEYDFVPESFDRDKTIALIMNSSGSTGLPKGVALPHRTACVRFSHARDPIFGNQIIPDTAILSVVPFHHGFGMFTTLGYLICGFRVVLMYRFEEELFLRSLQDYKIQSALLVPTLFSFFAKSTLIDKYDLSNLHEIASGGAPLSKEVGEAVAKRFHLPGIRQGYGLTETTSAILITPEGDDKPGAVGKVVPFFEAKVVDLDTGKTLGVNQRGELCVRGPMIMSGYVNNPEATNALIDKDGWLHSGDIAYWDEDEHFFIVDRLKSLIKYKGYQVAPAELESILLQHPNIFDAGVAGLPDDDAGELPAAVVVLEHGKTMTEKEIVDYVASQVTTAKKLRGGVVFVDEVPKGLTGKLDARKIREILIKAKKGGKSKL
NF-kB neuron act: compounds increasing NF-kB expression in human neuronal cells; NF-kB reporter expression; hits give high values; fold change at 12.5 µM; actives 1.6% (n = 190,000); AID 1239; in the data active = fold change above about 3.3
FLuc act counter: firefly luciferase counter-screen for stimulation assays; activation factor at 10 µM; ATPlite luciferase biochemical, luminescence, 10 min; 0 = ATP-free wells, 1 = DMSO control; 200,000 tested, under 10 active; AID 1027; P08659;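 active = luciferase activation factor, scaled between plate controls, of at least 2 with compound at 10 µM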
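Material: Luciferase/luciferin reagent mix | Doses: Test compounds dosed from 2 mM stocks in 100% DMSO | Timing: 10 min incubation after luciferase reagent addition, room temperature | Measured by: Luminescence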
APP 5'UTR act: APP 5'UTR luciferase reporter activation; SH-SY5Y APP 5'UTR luciferase reporter, luminescence; zero percent = DMSO vehicle wells; activation, % at 2 µM; actives 1% (n = 190,000);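 active = activation above a set limit, based on mean plus 3 SD of controls, cut at about 140% in these data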
STAT1 activator: increases IFN-gamma driven STAT1 reporter signal; activation (% of control), % at 5.5 µM; actives 2.6% (n = 200,000); AID 932; NIH 3T3 STAT1-luciferase reporter, luminescence; 100% = IFN-gamma alone, no compound;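 active = activation above the screen-wide mean activation plus 3 SD, cut at about 130% in these data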
A number is an active result; . = inactive; / = no result given. Only some compounds are listed: those with a hit (about 4.3% of all), similar ones and a draw of the others.

SMILES	FLuc inh counter	NF-kB neuron act	FLuc act counter	APP 5'UTR act	STAT1 activator
O=C(O)c1ccc(/C=N/Nc2ccc(F)cc2F)cc1	.	12	.	170	.
COc1ccc(CCc2nc(-c3ccc(-n4cccc4)cc3)no2)cc1	.	.	.	.	.
Cc1ccc2nc(-c3ccc(NC(=S)NCCC(C)C)cc3)sc2c1	/	/	/	.	.
CCC(=O)Oc1ccc(NC(=O)c2ccco2)cc1	61	.	.	.	.
CCOc1cccc(NC(=O)C2CC(=O)NC(=Nc3ccccc3)S2)c1 (stereo not drawn)	.	.	.	.	.
c1ccc(OCc2nc(-c3cccs3)no2)cc1	.	.	.	.	145
c1ccn2c(SCc3cn4ccsc4n3)nnc2c1	.	.	.	.	138
Fc1cccc(CSc2nc3ccncc3[nH]2)c1	78.5	.	.	.	.
CCOC(=O)Cn1c(=NC(=O)c2ccc([N+](=O)[O-])s2)sc2ccccc21	.	.	.	.	.
COc1ccc(-c2noc(-c3ccc(Cl)cc3[N+](=O)[O-])n2)cc1OC	.	.	.	.	.
CCC(=O)N1c2ccccc2NC2=C(C(=O)CC(c3ccco3)C2)C1c1ccco1 (stereo not drawn)	.	.	.	.	.
CCCCCCCOc1ccc(-c2ccc(C#N)cn2)cc1	.	.	.	.	.
O=C(COC(=O)CCCSc1nc2ccccc2[nH]1)Nc1ccc(Cl)cc1	.	.	.	.	.
CC(=O)NC(c1ccc(Cl)cc1)c1c(O)ccc2ccc(O)cc12 (stereo not drawn)	.	.	.	.	130
CC(C)(C)C(=O)Nc1nc(-c2ccc3c(c2)OCO3)cs1	.	5.7	.	157	139
Cc1ccc2c(c1)c1cccc3c1n2CCN3CCC(N)=O	.	.	.	.	143
N#Cc1c(NC(=O)c2cc(C3CC3)on2)sc2c1CCC2	.	.	.	.	/
Cc1cc(C)n(CC(C)NCc2cn[nH]c2-c2ccc(C)c(C)c2)n1 (stereo not drawn)	.	.	.	.	.
O=C(Nc1nnc(-c2cccs2)s1)C1CC1	.	.	.	.	130.4
COc1ccc(Cc2nnc(-c3ccccc3)o2)cc1	.	.	.	.	.
c1ccc(-n2ncc3c(NCc4cccs4)ncnc32)cc1	.	.	.	.	138
CC(=O)Nc1ccccc1NC(=O)C/C(C)=N/NC(=O)c1ccccn1	.	.	.	.	131
Cc1ccc(-c2noc(CSc3ccccc3)n2)cc1	.	4.4	.	170	.
COc1ccc(N(C(=O)CNC(=O)c2cccs2)C(C(=O)NCC2CCCO2)c2ccccc2)cc1 (stereo not drawn)	.	.	.	.	.
O=C(Nc1cccnc1Cl)c1ccc2c(Cl)c3c(nc2c1)CCC3	91	5.9	.	242	135
SMILES	FLuc inh counter	NF-kB neuron act	FLuc act counter	APP 5'UTR act	STAT1 activator
COc1cc([N+](=O)[O-])ccc1N/C=C/C(=O)c1cccs1	93.4	4.34	.	136.2	.
COCCNc1oc(-c2ccc(Cl)cc2)nc1C#N	.	.	.	.	129
CN=c1scc(-c2ccccc2F)n1/N=C/c1ccc[nH]1	97	.	.	.	.
CCN(CC)C(=O)c1cc2sc3ccccc3c2s1	.	.	.	.	141.6
O=C1c2ccccc2C(=O)N1CCCCN(C(=O)c1ccco1)c1ccc(Cl)cc1	.	.	.	.	.
Cc1ccc(C(=O)NCC(=O)NC2CCCC2)cc1	.	.	.	.	.
COc1ccc(C(=O)Nc2nc3c(s2)CCCC3)cc1S(=O)(=O)N1CCCc2ccccc21	.	.	.	.	.
N#CC(c1ccc(Cl)nn1)c1c(F)cccc1Cl (stereo not drawn)	.	.	.	.	.
O=C(CCNc1cc(Cl)cc(Cl)c1)c1cccs1	.	.	.	.	.
O=C(CC1CCCC1)Nc1nc2ccccc2[nH]1	.	.	.	.	144
CCOC(=O)c1cnn2c(C)cc(-c3ccc(F)cc3)nc12	.	.	.	.	146
O=C(Nc1ccc(NC(=O)c2ccccn2)cc1)C(=O)Nc1ccc2c(c1)OCCO2	.	.	.	.	.
COc1cc(OC)cc(C(=O)N[C@H](C(=O)OCC(=O)Nc2sccc2C#N)C(C)C)c1	.	.	.	.	.
CN(C)/N=C/c1ccc(OS(=O)(=O)c2ccccc2)cc1	.	4.8	.	.	140
CCN(CC)c1ccc(C(=O)Nc2cccc(F)c2)cc1	.	8.4	.	181	.
Cc1cc(C)c(C#N)c(SCc2nc3ccccc3[nH]2)n1	.	.	.	148	.
O=C(Nc1nc2ccccc2[nH]1)C1CCCC1	.	.	.	.	136
Cc1cc(C(=O)COC(=O)c2n[nH]c3ccccc23)c(C)n1CC1CCCO1 (stereo not drawn)	92	.	.	168	.
COC(=O)CC/C(O)=C1\C(=O)CC(C)(C)CC1=NCc1nc2ccccc2[nH]1	.	.	.	.	.
Cc1ccc(NC(=O)c2cc(C)n(-c3ccccc3)c2C)cc1	95	.	.	.	.
Cc1cc(C(=O)COC(=O)c2cccnc2Cl)c(C)n1-c1c(C)n(C)n(-c2ccccc2)c1=O	.	.	.	.	.
CCCOc1ccc(-c2csc(N)n2)cc1[N+](=O)[O-]	.	.	.	.	138
COC(=O)c1ccc(CSc2nc3ccccc3[nH]2)o1	.	.	.	.	.
CCc1ccc(CNCCSc2nnnn2C)cc1	.	.	.	.	.
O=C(Nc1ccc2c(c1)CCC2)c1cc(S(=O)(=O)Nc2ccc(F)cc2)c(Cl)cc1Cl	.	.	.	.	.
SMILES	FLuc inh counter	NF-kB neuron act	FLuc act counter	APP 5'UTR act	STAT1 activator
O=C(NC1CCCCC1)C(=S)N1CCOCC1	.	.	.	.	.
Cc1ccnc(NS(=O)(=O)c2ccc(NC(=O)C3C4C=CC(C4)C3C(=O)O)cc2)n1 (stereo not drawn)	.	.	.	.	.
C/C(=N/NC(=O)c1cc(C(C)C)[nH]n1)c1cccs1	70	3.4	.	.	.
CC(C)(C)S(=O)(=O)c1cnc2c(-c3ccc(Cl)cc3)cnn2c1N	.	.	.	.	.
CCOC(=O)C1=NNC2(c3ccc(Cl)cc3)C(=O)N(c3ccc(C)cc3)C(=O)C12 (stereo not drawn)	.	.	.	.	.
Cn1cccc1/C=N/NC(=O)c1cccc(OC(F)(F)C(F)F)c1	.	.	.	.	.
N#CC1=C(N)N(c2ncn[nH]2)C2=C(C(=O)CCC2)C1c1ccc(F)cc1 (stereo not drawn)	.	.	.	.	.
CCCCOc1ccc(-c2ncc(Cl)cn2)cc1	.	3.7	.	.	.
C/C(=N\NC(=O)c1ccc(Cl)cc1)c1cccs1	90	5.4	.	.	.
Cc1cccc2nc(CSc3nnc4ccccn34)cn12	.	.	.	.	137
FC(F)(F)c1cc(Cl)c2nc(-c3ccccc3)cn2c1	.	11	.	164	.
COc1ccc(-n2c(SCC(=O)NCc3cccs3)nc3[nH]ncc3c2=O)cc1	.	.	.	.	.
Cc1cnc(NC(=O)c2ccncc2)s1	.	.	.	.	.
CC(C)c1ccc(NC(=O)COc2ccccn2)cc1	.	.	.	.	130
O=C(N/N=C/c1cccs1)c1cnccn1	.	.	.	.	.
